# According to ChEMBL document CHEMBL1128344 (J Med Chem, 1995):
# Molecular target: T1, Epidermal growth factor receptor (Homo sapiens, UniProt P00533)
# Assay: Inhibition of EFGR tyrosine kinase from A431 cells
# Assay type: cell-based
# Conditions: A-431
# Outline: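 Enzyme source was the native EGFR complex in plasma membrane vesicles shed from cultured A431 epidermoid carcinoma cells. Kinase activity was measured as ³²P incorporation from added [γ-³²P]ATP into a 6:3:1 random copolymer of glutamate, alanine and tyrosine.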
# T1 sequence (P00533 whole entry): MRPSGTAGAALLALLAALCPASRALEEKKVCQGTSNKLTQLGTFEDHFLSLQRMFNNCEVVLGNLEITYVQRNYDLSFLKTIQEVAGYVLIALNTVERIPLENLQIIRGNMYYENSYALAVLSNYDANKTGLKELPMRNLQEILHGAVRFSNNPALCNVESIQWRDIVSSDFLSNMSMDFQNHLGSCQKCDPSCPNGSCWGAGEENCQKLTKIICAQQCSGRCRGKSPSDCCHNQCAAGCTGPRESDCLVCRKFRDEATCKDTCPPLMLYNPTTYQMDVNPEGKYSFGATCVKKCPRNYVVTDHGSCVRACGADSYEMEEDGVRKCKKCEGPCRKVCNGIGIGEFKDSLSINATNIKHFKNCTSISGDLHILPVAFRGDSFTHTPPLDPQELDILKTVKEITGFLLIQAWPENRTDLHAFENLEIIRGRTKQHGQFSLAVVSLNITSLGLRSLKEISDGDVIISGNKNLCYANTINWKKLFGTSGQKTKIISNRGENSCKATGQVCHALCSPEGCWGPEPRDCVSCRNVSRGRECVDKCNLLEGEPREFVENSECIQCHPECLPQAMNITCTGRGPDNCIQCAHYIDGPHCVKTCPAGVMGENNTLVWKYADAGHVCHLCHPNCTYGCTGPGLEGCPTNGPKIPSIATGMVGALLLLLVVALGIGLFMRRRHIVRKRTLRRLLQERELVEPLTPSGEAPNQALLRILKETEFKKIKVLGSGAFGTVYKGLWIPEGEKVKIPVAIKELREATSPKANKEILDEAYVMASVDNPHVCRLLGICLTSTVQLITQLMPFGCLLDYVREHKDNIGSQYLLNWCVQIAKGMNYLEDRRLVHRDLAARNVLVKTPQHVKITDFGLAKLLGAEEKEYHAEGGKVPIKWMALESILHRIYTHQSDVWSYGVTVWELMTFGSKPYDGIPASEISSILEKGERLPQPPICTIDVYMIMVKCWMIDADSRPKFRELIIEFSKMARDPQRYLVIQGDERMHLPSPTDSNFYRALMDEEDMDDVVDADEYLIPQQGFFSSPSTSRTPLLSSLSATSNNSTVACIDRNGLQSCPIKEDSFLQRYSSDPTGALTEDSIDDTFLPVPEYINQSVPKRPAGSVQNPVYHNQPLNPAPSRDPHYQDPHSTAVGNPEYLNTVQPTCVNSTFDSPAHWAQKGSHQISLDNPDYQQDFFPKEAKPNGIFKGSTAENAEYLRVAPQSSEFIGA
row,SMILES,FC50
1,CN(C)CCCn1c(SSc2c(C(=O)Nc3ccccc3)c3ccccc3n2CCCN(C)C)c(C(=O)Nc2ccccc2)c2ccccc21,26 µM
2,CN1C(=S)C(C(=O)c2ccc(C(=O)O)cc2)c2ccccc21 (configuration not stated),8.7 µM
3,CC1C(=S)N(C)c2ccccc21 (configuration not stated),> 100 µM
4,COC(=O)c1ccc(C(=O)C2C(=S)N(C)c3ccccc32)cc1 (configuration not stated),> 100 µM
5,CN1C(=S)C(C(=O)c2ccco2)c2ccccc21 (configuration not stated),> 100 µM
6,CC(=O)C1C(=S)N(C)c2ccccc21 (configuration not stated),> 100 µM
7,CN1C(=S)C(C(=O)c2ccccc2)c2ccccc21 (configuration not stated),> 100 µM
8,CN1C(=S)C(C(=O)Nc2ccccc2)c2ccccc21 (configuration not stated),1 µM

# Molecular target: T1, Epidermal growth factor receptor
# Assay: Inhibitory concentration compound against EFGR tyrosine kinase obtained from plasma membrane vesicles from cultured A431 cells
# Assay type: cell-free, A-431
# Conditions: not given
row,SMILES,IC50
1,Cc1ccc(S(=O)(=O)c2c(SSc3[nH]c4ccccc4c3S(=O)(=O)c3ccc(C)cc3)[nH]c3ccccc23)cc1,28.7 µM
2,COC(=O)c1ccc(NC(=O)c2c(SSc3c(C(=O)Nc4ccc(C(=O)OC)cc4)c4ccccc4n3C)n(C)c3ccccc23)cc1,> 100 µM
3,COC(=O)c1cccc(NC(=O)c2c(SSc3c(C(=O)Nc4cccc(C(=O)OC)c4)c4ccccc4n3C)n(C)c3ccccc23)c1,> 100 µM
4,CNC(=O)c1c(SSc2c(C(=O)NC)c3ccccc3n2C)n(C)c2ccccc12,1.8 µM
5,CN(C(=O)c1c(SSc2c(C(=O)N(C)c3ccccc3)c3ccccc3n2C)n(C)c2ccccc12)c1ccccc1,> 100 µM
6,Cn1c(SSc2c(C(=O)Nc3ccncc3)c3ccccc3n2C)c(C(=O)Nc2ccncc2)c2ccccc21,> 100 µM
7,O=C(NCc1ccccc1)c1c(SSc2[nH]c3ccccc3c2C(=O)NCc2ccccc2)[nH]c2ccccc12,15 µM
8,Cn1c(SSc2c(C(=O)Nc3ccccc3)c3ccccc3n2C)c(C(=O)Nc2ccccc2)c2ccccc21,10.9 µM
9,CNC(=O)c1c(SSc2[nH]c3ccccc3c2C(=O)NC)[nH]c2ccccc12,6.1 µM
10,Cn1c(SSc2c(C(=O)c3ccco3)c3ccccc3n2C)c(C(=O)c2ccco2)c2ccccc21,7.7 µM
11,Cn1c(SSc2c(C(=O)c3ccccc3)c3ccccc3n2C)c(C(=O)c2ccccc2)c2ccccc21,> 100 µM
12,O=C(Nc1ccccc1)c1c(SSc2[nH]c3ccccc3c2C(=O)Nc2ccccc2)[nH]c2ccccc12,100 µM
13,COC(=O)c1ccccc1NC(=O)c1c(SSc2c(C(=O)Nc3ccccc3C(=O)OC)c3ccccc3n2C)n(C)c2ccccc12,> 100 µM
14,Cn1c(SSc2c(C(=O)Nc3ccccn3)c3ccccc3n2C)c(C(=O)Nc2ccccn2)c2ccccc21,47 µM
15,CN(C)CCNC(=O)c1c(SSc2c(C(=O)NCCN(C)C)c3ccccc3n2C)n(C)c2ccccc12,17.5 µM
16,NC(Cc1c(SSc2[nH]c3ccccc3c2CC(N)C(=O)NCc2ccccc2)[nH]c2ccccc12)C(=O)NCc1ccccc1 (configuration not stated),3.3 µM
17,Cc1c(SSc2c(C)c3ccccc3n2C)n(C)c2ccccc12,> 100 µM
18,Cn1c(SSc2c(C(=O)NCc3ccccc3)c3ccccc3n2C)c(C(=O)NCc2ccccc2)c2ccccc21,1.7 µM
19,CCn1c(SSc2c(C(=O)Nc3ccccc3)c3ccccc3n2CC)c(C(=O)Nc2ccccc2)c2ccccc21,> 100 µM
20,Cn1c(SSc2c(C(=O)Nc3cccnc3)c3ccccc3n2C)c(C(=O)Nc2cccnc2)c2ccccc21,> 100 µM
21,Cn1c(SSc2c(C(=O)Nc3cccs3)c3ccccc3n2C)c(C(=O)Nc2cccs2)c2ccccc21,> 100 µM
22,c1ccc(-c2c(SSc3[nH]c4ccccc4c3-c3ccccc3)[nH]c3ccccc23)cc1,100 µM

# Tested on: not listed separately
# Assay: Inhibition of v-src from baculovirus culture
# Conditions: not given
# Outline: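 pp60v-src from v-src baculovirus-infected insect cells, bound via monoclonal antibody to 0.65 μm latex beads. Activity was measured as ³²P incorporation from [γ-³²P]ATP into poly[(glu)4(tyr)1] substrate.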
row,SMILES,IC50
1,CN(C)CCCn1c(SSc2c(C(=O)Nc3ccccc3)c3ccccc3n2CCCN(C)C)c(C(=O)Nc2ccccc2)c2ccccc21,5.6 µM
2,CC1C(=S)N(C)c2ccccc21 (configuration not stated),> 100 µM
3,CN1C(=S)C(C(=O)c2ccco2)c2ccccc21 (configuration not stated),10.8 µM
4,CC(=O)C1C(=S)N(C)c2ccccc21 (configuration not stated),> 50 µM
5,CN1C(=S)C(C(=O)Nc2ccccc2)c2ccccc21 (configuration not stated),10 µM

# Molecular target: not listed separately
# Assay: Inhibitory concentration of the against pp60v-src tyrosine kinase obtained from v-src baculovirus-infected insect cells
# Conditions: not given
row,SMILES,IC50
1,Cn1c(SSc2c(C(=O)Nc3ccccc3)c3cc(C(F)(F)F)ccc3n2C)c(C(=O)Nc2ccccc2)c2cc(C(F)(F)F)ccc21,5.8 µM
2,Cn1c(SSc2c(C(=O)Nc3ccccc3)c3ccccc3n2C)c(C(=O)Nc2ccccc2)c2ccccc21,3.2 µM
